Calls of active or inactive are those of the source. No cut-off for these calls is given here.
Experiments:
[1] = Metabolic stability in dog liver microsomes assessed as half life at […] measured up to 60 mins in presence of NADPH regeneration system by LC-MS/MS analysis; type: ADME, Canis lupus familiaris, Microsome
[2] = Tmax in Sprague-Dawley rat at 5 mg/kg,po measured up to 24 hrs by LC-MS/MS analysis; type: ADME, organism-based; settings: in vivo
Rattus norvegicus [3] = assay: Antithrombotic activity in anesthetized Wistar rat model of tail-bleeding assessed as increase in bleeding weight at 10 mg/kg, po administered as single dose measured at 1.5 hrs post dose; type: functional
How it was run: (§1)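 Male rats (250–300 g, n = 10 per dose) acclimatized at least 7 days, then dosed by oral gavage. At 1.5 h, anesthetized with 2% pentobarbital i.p. at 50 mg/kg. Tail transected 4 mm from the tip and immersed in saline at 37 °C; bleeding ended when no blood appeared for 30 s. Bleeding time and blood loss weight recorded as mean ± SEM.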

[4] = Metabolic stability in human liver microsomes assessed as half life at […] measured up to 60 mins in presence of NADPH regeneration system by LC-MS/MS analysis; type: ADME, Microsome
[5] = Metabolic stability in rat liver microsomes assessed as half life at […] measured up to 60 mins in presence of NADPH regeneration system by LC-MS/MS analysis; type: ADME, Microsome
Rattus norvegicus [6] = assay: Antithrombotic activity in anesthetized Wistar rat model of FeCL3-induced carotid artery thrombosis assessed as reduction in thrombus weight by measuring inhibition of thrombosis formation at 40 mg/kg, po administered as single dose measured at 1.5 hrs post dose; type: functional; parameters: scale not given: the % may be the effect or the level left
How it was run: (§2)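 Compounds in 0.5% CMC-Na given to Wistar rats as a single oral gavage dose (10 mL/kg). Rats anesthetized with 2% pentobarbital i.p. at 50 mg/kg and kept on a heating pad. At 1.5 h post-dose, filter paper soaked in 20% FeCl3 applied to the isolated left carotid artery for 10 min; thrombus weight recorded. Mean ± SEM, n = 10.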

[7] = Oral bioavailability in Sprague-Dawley rat at 5 mg/kg,po measured up to 24 hrs by LC-MS/MS analysis; type: ADME, organism-based; settings: in vivo
Homo sapiens = species on record: Homo sapiens; assay: Antiplatelet activity in human platelet-rich plasma assessed as inhibition of ADP-induced platelet aggregation by aggregometry; type: functional
How it was run: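 Human PRP from healthy donors free of aspirin/NSAIDs for at least two weeks, drawn into ACD; PRP spun at 300 g for 10 min, PPP at 2000 g. Compound in 0.5% DMSO preincubated 2 min at 37 °C with stirring (900 rpm). Aggregation induced by 10 μM ADP (final) and followed optically for 5 min.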

Rattus norvegicus [8] = assay: Antithrombotic activity in anesthetized Wistar rat model of tail-bleeding assessed as increase in bleeding weight at 40 mg/kg, po administered as single dose measured at 1.5 hrs post dose; type: functional; how it was run: as §1
[9] = MRT in Sprague-Dawley rat at 5 mg/kg,po measured up to 24 hrs by LC-MS/MS analysis; type: ADME, organism-based; settings: in vivo
Rattus norvegicus [10] = assay: Antithrombotic activity in anesthetized Wistar rat model of FeCL3-induced carotid artery thrombosis assessed as reduction in thrombus weight at 10 mg/kg, po administered as single dose measured at 1.5 hrs post dose; type: functional, organism-based; how it was run: as §2
[11] = Half life in Sprague-Dawley rat at 5 mg/kg,po measured up to 24 hrs by LC-MS/MS analysis; type: ADME, organism-based; settings: in vivo
[12] = Metabolic stability in rat liver microsomes assessed as intrinsic clearance at 0.1 µM measured up to 60 mins in presence of NADPH regeneration system by LC-MS/MS analysis; settings: 1 h
[13] = Metabolic stability in dog liver microsomes assessed as intrinsic clearance at 0.1 µM measured up to 60 mins in presence of NADPH regeneration system by LC-MS/MS analysis; settings: 1 h
Rattus norvegicus [14] = assay: Antithrombotic activity in anesthetized Wistar rat model of tail-bleeding assessed as increase in bleeding time po administered as single dose measured at 1.5 hrs post dose; type: functional; how it was run: as §1
Rattus norvegicus [15] = assay: Antithrombotic activity in anesthetized Wistar rat model of tail-bleeding assessed as increase in bleeding weight at 20 mg/kg, po administered as single dose measured at 1.5 hrs post dose; type: functional; how it was run: as §1
[16] = AUC (0 to infinity) in Sprague-Dawley rat at 5 mg/kg,po measured up to 24 hrs by LC-MS/MS analysis; type: ADME, organism-based; parameters: time < 24 hrs, dose 5 mg/kg, route po; settings: in vivo
[17] = Cmax in Sprague-Dawley rat at 5 mg/kg,po measured up to 24 hrs by LC-MS/MS analysis; type: ADME, organism-based; parameters: time < 24 hrs, dose 5 mg/kg, route po; settings: in vivo
Rattus norvegicus [18] = assay: Antithrombotic activity in anesthetized Wistar rat model of tail-bleeding assessed as increase in bleeding time at 40 mg/kg, po administered as single dose measured at 1.5 hrs post dose; type: functional; how it was run: as §1
Rattus norvegicus [19] = assay: Antithrombotic activity in anesthetized Wistar rat model of FeCL3-induced carotid artery thrombosis assessed as reduction in thrombus weight po administered as single dose measured at 1.5 hrs post dose; type: functional; how it was run: as §2
Rattus norvegicus [20] = assay: Antithrombotic activity in anesthetized Wistar rat model of tail-bleeding assessed as increase in bleeding weight at 5 mg/kg, po administered as single dose measured at 1.5 hrs post dose; type: functional; how it was run: as §1
Rattus norvegicus [21] = assay: Antithrombotic activity in anesthetized Wistar rat model of tail-bleeding assessed as increase in bleeding weight at […], po administered as single dose measured at 1.5 hrs post dose; type: functional
[22] = Metabolic stability in human liver microsomes assessed as intrinsic clearance at 0.1 µM measured up to 60 mins in presence of NADPH regeneration system by LC-MS/MS analysis; settings: 1 h

half-life [1]: 1.62 h
Tmax [2]: 0.25 h
half-life [4]: 3.47 h
half-life [5]: 1.48 h
bioavailability [7]: 51%
IC50 (Homo sapiens): 2940 nM
MRT [9]: 3.64 h
half-life [11]: 2.91 h
intrinsic clearance [12]: 10.6 mL/min/g
intrinsic clearance [13]: 116.3 mL/min/g
AUC(0-inf) [16]: 4120 ng·h/mL
Cmax [17]: 1660 ng/mL
intrinsic clearance [22]: 10.1 mL/min/g
Structure (SMILES): Cc1ccc(CS(=O)(=O)NC(=O)C2(C)CCN(c3nc4c(cc3C#N)C(=O)OC4)CC2)cc1
Activity (Rattus norvegicus [3]): 0.39 g
Activity (Rattus norvegicus [6]): 56%
Activity (Rattus norvegicus [8]): 0.66 g
Activity (Rattus norvegicus [10]): Active
ED100 (Rattus norvegicus [14]): 7.58 mg/kg
Activity (Rattus norvegicus [15]): 0.43 g
Time (Rattus norvegicus [18]): 33.09 min
ED50 (Rattus norvegicus [19]): 27 mg/kg
Activity (Rattus norvegicus [20]): 0.31 g
Activity (Rattus norvegicus [21]): 0.24 g

Source: ChEMBL document CHEMBL5233208, “Optimization of P2Y12 Antagonist Ethyl 6-(4-((Benzylsulfonyl)carbamoyl)piperidin-1-yl)-5-cyano-2-methylnicotinate (AZD1283) Led to the Discovery of an Oral Antiplatelet Agent with Improved Druglike Properties” (J Med Chem, 2019)
